Data set [1] deals with H9c2. Put plainly: Increase in cytoplasmic intracellular calcium level in differentiated rat H9c2 cells depolarized through 60 mM KCl application in presence of extracellular calcium assessed as cells that prolonged KCl-dependent intracellular [Ca2+] transient at 10 uM by Fura-2-AM dye based epifluorescent microscopy. In kind it is functional. Summed up:
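Differentiated H9C2 cardiomyocytes (10 nM retinoic acid daily, 1% FCS) loaded with Fura 2-AM for 40 min, then 15 min at 37 °C in NES. Depolarized with 60 mM KCl in NES with extracellular Ca2+. 10 µM compound given within 30 s after start of the KCl-dependent plateau. Ratio imaging at 340/380 nm excitation, 510 nm emission. Scored as percent of tested cells (n per compound) with prolonged transient.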
On the technique in general: Calcium flux is commonly read through the fluorescence of an indicator in the cells.

The subject of data set [2] is H9c2. Put plainly: Cytotoxicity against differentiated rat H9c2 cells assessed as reduction in cell viability at 10 nM after 24 hrs by MTT assay. In kind it is cell-based. The settings on record: h9c2, 24 h, 0.01 µM. Summed up: (§1)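 H9C2 rat embryonic ventricular cell line, grown subconfluent in DMEM-F12 with 10% heat-inactivated FBS; differentiated cells obtained in 1% FCS medium with 10 nM retinoic acid added daily with medium renewal. Cells, undifferentiated or differentiated, exposed 24 h to 10 nM, 1, 10 or 100 µM compound; viability by MTT reduction to formazan, optical density at 570 nm, expressed as percent of control.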
For orientation: Formazan colour is commonly taken as a measure of viable cells.

For data set [3], the system named is H9c2. The data set is described as follows: Cytotoxicity against differentiated rat H9c2 cells assessed as reduction in cell viability at 1 uM after 24 hsr by MTT assay. Type of data set: cell-based. The settings on record: h9c2, 1 µM. Summed up:
as §1

In data set [4] the test system is H9c2. The data set is described as follows: Cytotoxicity against differentiated rat H9c2 cells assessed as reduction in cell viability at 100 uM after 24 hrs by MTT assay. In kind it is cell-based. The settings on record: h9c2, 24 h. Summed up: as §1
Data set [5] deals with H9c2. Put plainly: Cytotoxicity against differentiated rat H9c2 cells assessed as reduction in cell viability at 10 uM after 24 hrs by MTT assay. In kind it is cell-based. The settings on record: h9c2, 24 h. Put shortly:
as §1

In data set [6] the test system is H9c2. The data set is described as follows: Toxicity against undifferentiated rat H9c2 cells assessed as reduction in cell viability at 100 uM after 24 hrs by MTT assay. Type of data set: cell-based. Conditions: h9c2, 24 h. Summed up: as §1
Data set [7] relates to H9c2. The data set is described as follows: Increase in cytoplasmic intracellular calcium level in differentiated rat H9c2 cells at 10 uM by Fura-2-AM dye based epifluorescent microscopy. In kind it is functional. Put shortly: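 Retinoic acid (10 nM, daily)-differentiated H9C2 cells loaded 40 min with Fura 2-AM, washed in NES, held 15 min at 37 °C for dye de-esterification. Cells stimulated directly with 10 µM compound; single living cells imaged by epifluorescence microscopy, excitation 340/380 nm, emission 510 nm, whole-cell fluorescence ratio. Minimum 10, maximum 25 cells per compound; percentage of cells showing basal [Ca2+]i increase.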

For the molecule `Cc1[nH]c(=O)c(C#N)cc1-c1ccncc1` [MILRINONE], the Activity with H9c2 [1] amounted to 50%; in the data set on H9c2 [2], 90%; in the data set with H9c2 [3] it was 90%; in the data set on H9c2 [4], 50%; in the data set on H9c2 [5], 75%.
As to `CCOC(=O)N1CCC(NC(=O)c2cc(C#N)c(=O)[nH]c2C)CC1`, the Activity in the data set on H9c2 [1] was 25%; in the data set with H9c2 [2], 90%; in the data set on H9c2 [6], 20%; with H9c2 [3] it was 90%; with H9c2 [4], 50%; in the data set on H9c2 [5], 75%.
With `Cc1[nH]c(=O)c(C#N)cc1C(=O)OCc1ccccc1`, the Activity in the data set with H9c2 [1] was 0%.
In the case of `Cc1[nH]c(=O)c(C#N)cc1C(=O)O`, in the data set with H9c2 [1], the Activity stood at 0%.
The same measure, in the same setting: with `Cc1[nH]c(=O)c(C#N)cc1C(=O)OCCSc1ccccn1` the figure was 0%; with `Cc1[nH]c(=O)c(C#N)cc1C(=O)OCCSc1nc2ccccc2s1`, 0%.
On to `Cc1[nH]c(=O)c(C#N)cc1C(=O)NCc1ccccc1`, for which the Activity with H9c2 [1] stood at 40%; in the data set on H9c2 [2], 90%; in the data set on H9c2 [6] it was 20%; with H9c2 [5], 75%.
As to `CCC(NC(=O)c1cc(C#N)c(=O)[nH]c1C)c1ccccc1` (centres undefined), the Activity in the data set with H9c2 [1] is 30%; with H9c2 [2] it was 90%; in the data set with H9c2 [6], 50%; in the data set on H9c2 [3] it was 90%; with H9c2 [4] it was 50%; in the data set on H9c2 [5], 75%.
`Cc1[nH]c(=O)c(C#N)cc1C(=O)NC(C)c1ccccc1` (centres undefined): in the data set on H9c2 [1], the Activity is reported as 0%.
The same measure, in the same setting: the value for `CCOC(=O)c1cc(C#N)c(=O)[nH]c1C` was 0%.
For `Cc1ccc(C#N)c(=O)[nH]1`, the Activity in the data set with H9c2 [1] is 45%; in the data set on H9c2 [7], 78%; in the data set with H9c2 [2], 90%; in the data set with H9c2 [6] it was 50%; in the data set on H9c2 [3], 90%; in the data set on H9c2 [4], 50%. Besides, the Activity in the data set on H9c2 [5] is reported as 75%.

The values are drawn from ChEMBL document CHEMBL1275288, “Effect of milrinone analogues on intracellular calcium increase in single living H9C2 cardiac cells” (Eur J Med Chem, 2010).
